Test [1] concerns the target Human immunodeficiency virus type 1 reverse transcriptase (Human immunodeficiency virus 1) (UniProt Q72547). Put plainly: Antiviral activity against wild type HIV1 reverse transcriptase.
Test [2] concerns Human immunodeficiency virus 1 [K103N]. Put plainly: Antiviral activity against HIV1 reverse transcriptase K103N mutant.
For test [3], the system named is Human immunodeficiency virus type 1 reverse transcriptase (Human immunodeficiency virus 1), Q72547 [Y181I]. Put plainly: Antiviral activity against HIV1 reverse transcriptase Y181I mutant.
In test [4] the test system is Human immunodeficiency virus 1. Nature of the test: Antiviral activity against wild type HIV1 NL4-3 in MT4 cells after 5 days by MTT method. It is filed as functional, organism-based. To be noted: Human immunodeficiency virus 1, NL4-3, MT4, 120 h. Put shortly: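 MT-4 lymphoid cells, infected with HIV-1 or mock-infected (for cytotoxicity), held with a range of drug concentrations; viable cells scored at day 5 post-infection by tetrazolium (MTT) colorimetry.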
For orientation: Formazan colour is commonly taken as a measure of viable cells.

The test system of test [5] is Human immunodeficiency virus 1. Nature of the test: Antiviral activity against HIV1 with reverse transcriptase K103N mutation in MT4 cells after 5 days by MTT method. It is filed as functional, organism-based. As to conditions: Human immunodeficiency virus 1, MT4, 120 h. Put shortly:
(§1)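 MT-4 cells from the NIH AIDS Reagent Program were infected with mutant HIV-1 (K103N or Y188L, from the MRC Centralised Facility) in the presence of graded drug concentrations. Mock-infected cells were used for cytotoxicity. Viable cells were counted by MTT colorimetry at day 5 post-infection.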

For test [6], the system named is Human immunodeficiency virus 1. Put plainly: Antiviral activity against HIV1 with reverse transcriptase Y181C mutation in MT4 cells after 5 days by MTT method. In kind it is functional, organism-based. As to conditions: Human immunodeficiency virus 1, MT4, 120 h.
Test [7] deals with Human immunodeficiency virus 1. Put plainly: Antiviral activity against HIV1 with reverse transcriptase Y188L mutation in MT4 cells after 5 days by MTT method. It is filed as functional, organism-based. As to conditions: Human immunodeficiency virus 1, MT4, 120 h. Put shortly: as §1

The structures appear in SMILES notation.

What is called EC50 is the concentration giving half of the maximal effect. For the compound `Cc1c(Cc2c(Cl)cccc2Cl)nc(S/C=C/c2ccc(F)cc2)[nH]c1=O`, the ID50 in test [1], in test [2] and in test [3] was > 20 µM each time. Besides, the EC50 was > 59.4 µM in test [4], 11.9 µM in test [5], > 59.4 µM in test [6] and > 59.4 µM in test [7].

For the compound `CCc1c(Cc2c(F)cccc2F)nc(SCc2ccc([N+](=O)[O-])cc2)[nH]c1=O`, the ID50 was 0.07 µM in test [1], > 20 µM in test [2] and > 20 µM in test [3]. The EC50 in test [4] is 0.074 µM; in test [5], 10.6 µM; in test [6], 2.13 µM; in test [7], > 60 µM.

In the case of `CCc1c(Cc2c(F)cccc2F)nc(SCCc2ccc(OC)cc2)[nH]c1=O`, the values for the ID50 in test [1], in test [2] and in test [3] were 0.022 µM, > 20 µM and > 20 µM, respectively. The 50% effective concentration (EC50) in test [4] is 0.0002 µM; in test [5], 1.92 µM; in test [6], 2.78 µM; in test [7], > 60.1 µM.

For `COc1ccc(CCCSc2nc(C(C)c3c(Cl)cccc3Cl)c(C)c(=O)[nH]2)cc1` (centres undefined), the ID50 in test [1] is 9.76 µM; in test [2], > 20 µM; in test [3], > 20 µM. Besides, the concentration giving a half-maximal response (EC50) in test [4] came out at 0.0002 µM; in test [5], 0.82 µM; in test [6], 0.24 µM; in test [7], 0.28 µM.

Turning to `Cc1c(C(C)c2c(F)cccc2F)nc(SC/C=C/c2ccc([N+](=O)[O-])cc2)[nH]c1=O` (centres undefined), the values for the ID50 in test [1], in test [2] and in test [3] were 0.283 µM, > 20 µM and > 20 µM, respectively. The EC50 in test [4] is 0.14 µM; in test [5], > 11.3 µM; in test [6], > 11.3 µM; in test [7], > 11.3 µM.

Consider `Cc1c(C(C)c2c(Cl)cccc2Cl)nc(SCc2ccc([N+](=O)[O-])cc2)[nH]c1=O` (centres undefined), for which the ID50 in test [1] was 0.408 µM; in test [2] it was > 20 µM; in test [3] it was > 20 µM. Moreover, the half-maximal effective concentration (EC50) in test [4] was found to be 0.019 µM; in test [5], 6.22 µM; in test [6] it was 7.15 µM; in test [7], 9.95 µM.

Consider `Cc1c(C(C)c2c(F)cccc2F)nc(SC/C=C/c2ccc(C#N)cc2)[nH]c1=O` (centres undefined), for which the ID50 in test [1] is 0.161 µM; in test [2], > 20 µM; in test [3] it was > 20 µM. Also, the concentration giving a half-maximal response (EC50) in test [4] is 0.14 µM; in test [5], > 59.1 µM; in test [6] it was > 59.1 µM; in test [7], > 59.1 µM.

Consider `Cc1c(Cc2c(F)cccc2F)nc(SCC#Cc2ccc([N+](=O)[O-])cc2)[nH]c1=O`, for which the ID50 in test [1] was 0.416 µM; in test [2], > 20 µM; in test [3] it was > 20 µM. For the same compound, the EC50 in test [4] is 40.1 µM; in test [5], > 58.6 µM; in test [6], > 58.6 µM; in test [7], > 58.6 µM.

Turning to `CCc1c(C(C)c2c(F)cccc2F)nc(SCCOCc2ccc(OC)cc2)[nH]c1=O` (centres undefined), the figures for the ID50 in test [1], in test [2] and in test [3] were 0.741 µM, > 20 µM and 0.27 µM, respectively. Besides, the concentration for a half-maximal effect (EC50) is 3.89 µM in test [4], > 54.4 µM in test [5], > 54.4 µM in test [6] and > 54.4 µM in test [7].

As to `COc1ccc(/C=C/CSc2nc(C(C)c3c(Cl)cccc3Cl)c(C)c(=O)[nH]2)cc1` (centres undefined), the ID50 in test [1] is 0.018 µM; in test [2], > 20 µM; in test [3], > 20 µM. In addition, the EC50 in test [4] was 0.009 µM; in test [5], 2.47 µM; in test [6], 3.6 µM; in test [7] it was 1.26 µM.

As to `Cc1c(C(C)c2c(Cl)cccc2Cl)nc(SC/C=C/c2ccc([N+](=O)[O-])cc2)[nH]c1=O` (centres undefined), the ID50 in test [1] was 0.102 µM; in test [2], > 20 µM; in test [3], > 20 µM. In addition, the concentration giving a half-maximal response (EC50) is 0.48 µM in test [4], > 41 µM in test [5], > 41 µM in test [6] and > 41 µM in test [7].

On to `COc1ccc(/C=C/CSc2nc(C(C)c3c(F)cccc3F)c(C)c(=O)[nH]2)cc1` (centres undefined), for which the ID50 in test [1] was 0.292 µM; in test [2] it was 3.7 µM; in test [3], > 20 µM. In addition, the EC50 in test [4] was found to be 0.0002 µM; in test [5], 0.26 µM; in test [6], 0.13 µM; in test [7], 0.07 µM.

Take `COc1ccc(COCCSc2nc(C(C)c3c(Cl)cccc3Cl)c(C)c(=O)[nH]2)cc1` (centres undefined): the ID50 in test [1] was 0.022 µM; in test [2], 57.3 µM; in test [3], > 20 µM. For the same compound, the EC50 in test [4] amounted to 0.063 µM; in test [5] it was 6.47 µM; in test [6], 8.98 µM; in test [7], 2.5 µM.

Consider `COc1ccc(COCCSc2nc(C(C)c3c(F)cccc3F)c(C)c(=O)[nH]2)cc1` (centres undefined), for which the ID50 was 0.0082 µM in test [1], 9.94 µM in test [2] and > 20 µM in test [3]. The EC50 in test [4] turned out to be 0.0011 µM; in test [5], 0.92 µM; in test [6] it was 0.65 µM; in test [7], 0.32 µM.

On to `Cc1c(Cc2c(F)cccc2F)nc(SCC(=O)c2ccc([N+](=O)[O-])cc2)[nH]c1=O`, for which the ID50 in test [1] was 0.95 µM; in test [2], > 20 µM; in test [3], > 20 µM. Further, the EC50 in test [4] is 0.37 µM; in test [5] it was > 58 µM; in test [6] it was 4.18 µM; in test [7], > 58 µM.

As for `COc1ccc(CSc2nc(C(C)c3c(Cl)cccc3Cl)c(C)c(=O)[nH]2)cc1` (centres undefined), the ID50 is 0.77 µM in test [1], > 20 µM in test [2] and > 20 µM in test [3]. The EC50 in test [4] worked out at 0.0011 µM; in test [5] it was 6.72 µM; in test [6], 1.73 µM.

Consider `COc1ccc(CCSc2nc(Cc3c(F)cccc3F)c(C)c(=O)[nH]2)cc1`, for which the values for the ID50 in test [1], in test [2] and in test [3] were 0.029 µM, 3.5 µM and > 20 µM, respectively. Moreover, the EC50 in test [4] is 0.0049 µM; in test [5], 4.13 µM; in test [6], 6.34 µM; in test [7] it was 8.53 µM.

Consider `COc1ccc(/C=C/Sc2nc(Cc3c(Cl)cccc3Cl)c(C)c(=O)[nH]2)cc1`, for which the results for the ID50 in test [1], in test [2] and in test [3] were 1.98 µM, > 20 µM and > 20 µM, respectively. Moreover, the half-maximal effective concentration (EC50) in test [4], in test [5], in test [6] and in test [7] was > 57.7 µM throughout.

As to `COc1ccc(/C=C/CSc2nc(Cc3c(F)cccc3F)c(C)c(=O)[nH]2)cc1`, the ID50 in test [1] is 0.25 µM; in test [2] it was > 20 µM; in test [3], > 20 µM. In addition, the concentration giving a half-maximal response (EC50) in test [4] was 0.043 µM; in test [5] it was > 3.93 µM; in test [6], > 3.93 µM; in test [7] it was > 3.93 µM.

Consider `Cc1c(Cc2ccc(C#N)cc2)nc(SCc2ccc(C#N)cc2)[nH]c1=O`, for which the ID50 in test [1], in test [2] and in test [3] was > 20 µM throughout. Moreover, the 50% effective concentration (EC50) in test [4], in test [5], in test [6] and in test [7] was > 67.2 µM each time.

For the compound `CCc1c(Cc2c(Cl)cccc2Cl)nc(SC/C=C/c2ccc(OC)cc2)[nH]c1=O`, the ID50 is 0.056 µM in test [1], > 20 µM in test [2] and > 20 µM in test [3]. Moreover, the EC50 in test [4] is 0.0015 µM; in test [5] it was > 0.19 µM; in test [6], > 0.19 µM; in test [7] it was > 0.19 µM.

As for `CC(=O)Oc1ccc(CSc2nc(Cc3c(Cl)cccc3Cl)c(C)c(=O)[nH]2)cc1`, the ID50 is 0.085 µM in test [1], > 20 µM in test [2] and > 20 µM in test [3]. Besides, the concentration giving a half-maximal response (EC50) was 0.127 µM in test [4], > 55.7 µM in test [5], 8.64 µM in test [6] and > 55.7 µM in test [7].

Turning to `CCc1c(C(C)c2c(F)cccc2F)nc(SC/C=C/c2ccc(C#N)cc2)[nH]c1=O` (centres undefined), the ID50 in test [1] is 0.048 µM; in test [2], > 20 µM; in test [3] it was > 20 µM. Also, the EC50 in test [4] is 0.59 µM; in test [5] it was > 27.2 µM; in test [6], > 27.2 µM; in test [7], > 27.2 µM.

As to `CC(=O)Oc1ccc(CSc2nc(Cc3c(F)cccc3F)c(C)c(=O)[nH]2)cc1`, the ID50 in test [1] was 48 µM; in test [2], > 20 µM; in test [3] it was > 20 µM. Besides, the EC50 in test [4] was 22.9 µM; in test [5], > 60.1 µM; in test [6], > 60.1 µM; in test [7], > 60.1 µM.

In the case of `CCc1c(Cc2c(Cl)cccc2Cl)nc(SC/C=C/c2ccc(C#N)cc2)[nH]c1=O`, the ID50 in test [1] is 0.188 µM; in test [2] it was > 20 µM; in test [3], > 20 µM. In addition, the results for the EC50 in test [4], in test [5] and in test [7] were 1.73 µM, > 54.8 µM and > 54.8 µM, respectively.

With `COc1ccc(C#CCSc2nc(Cc3c(Cl)cccc3Cl)c(C)c(=O)[nH]2)cc1`, the results for the ID50 in test [1], in test [2] and in test [3] were 0.01 µM, > 20 µM and > 20 µM, respectively. The EC50 in test [4] was 2.47 µM; in test [5], > 56.2 µM; in test [7] it was > 56.2 µM.

With `Cc1c(C(C)c2c(Cl)cccc2Cl)nc(SCc2ccc(C#N)cc2)[nH]c1=O` (centres undefined), the ID50 in test [1] is 0.02 µM; in test [2], > 20 µM; in test [3] it was > 20 µM. The results for the EC50 in test [4] and in test [5] were 0.16 µM and 11.6 µM, respectively.

These data come from ChEMBL document CHEMBL1138362, “Dihydro-alkylthio-benzyl-oxopyrimidines as inhibitors of reverse transcriptase: synthesis and rationalization of the biological data on both wild-type enzyme and relevant clinical mutants” (J Med Chem, 2007).
